High-throughput results from PubChem.
Only some compounds are listed: those with a hit (about 4.8% of all), similar ones and a draw of the others.
WT yeast gro inh: growth inhibition of WT strain, primary screen, mitochondrial fusion inhibitor project, WT and mutant strains, chemical genetic; mitochondrial fusion phenotypic screen; inhibition, % at 10 µM; 2.1% of 190,000 active; AID 1362, 2008; in the data active = inhibition above about 58%; tested in S. cerevisiae
CSC inhib: cancer stem cell viability inhibitors, primary screen, luminescence | cancer stem cell-like cells viability | inhibition, % at 7.5 µM | 1.1% of 300,000 active | AID 2717, 2010; in the data active = inhibition above about 75%; tested in HMLE shEcad cells
T cruzi inh: inhibitors of intracellular T. cruzi growth, primary screen, luminescence, NIH3T3 host cells | 1.4% of 300,000 active | inhibition, % (concentration not given with the values) | T. cruzi beta-gal in NIH3T3, 90 h;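 active = mean inhibition across valid replicates above about 55%, limit read from the data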;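 note: signal also drops with host cell toxicity which is not excluded here; higher percent means less beta-gal luminescence so fewer parasites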
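compound dosing = single 50 nL compound addition per well in DMSO | material = NIH/3T3 host cells with β-galactosidase reporter T. cruzi | input = 5,000 host fibroblasts per well | timing = ≥90 h infection period, 3 h prior cell attachment | read-out basis = percent inhibition of parasite-derived β-gal signal | detection = GalScreen β-gal luminescence, detergent lysis, 60 min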
Beta cell apopt: inhibitors of cytokine-induced beta cell apoptosis, primary screen, luminescence; AID 435005, 2010; protection from apoptosis, % (test concentration not listed); 0.8% of 300,000 active; INS-1E cytokine-induced death, ATP luminescence, 48 h; percent of positive-control rescue, neutral wells zero;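 active = Every replicate reaches about 75%, or at least half do and their mean reaches it too, limit read from the data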;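 note: higher means more ATP so stronger rescue from cytokine killing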
Efflux pump inh: inhibitors of Candida efflux pumps in yeast, primary screen, S. cerevisiae, Nile Red, multiplex; S. cerevisiae Candida pump triplex; AID 485275, 2010; 0.44% of 330,000 active; inhibition, % at 10 µM;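 active = plate passing quality check with inhibition over a set limit, or well fluorescence over plate mean plus 4 SD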;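 note: Nile Red retained in pooled yeast measured as flow cytometry median fluorescence; higher means more Nile Red kept so more efflux inhibition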
SUMO Mot1 rescue: yeast Mot1-301 growth rescue at high temperature, primary screen, SUMOylation pathway inhibitor project, S. cerevisiae, ATP luminescence, 38.5C; S. cerevisiae Mot1-301 growth rescue; percent above DMSO median, 100 means doubled; growth rescue, % at 18.8 µM; 1% of 320,000 active;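 active = every valid replicate shows activation above 250% relative to neutral control wells; inactive = the rest, any valid replicate at or below 250%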
A number is an active result.

Cc1cc(C)n(-c2nc(Nc3ccccc3C)nc(-n3nc(C)cc3C)n2)n1 was read as WT yeast gro inh inactive, CSC inhib inactive, T cruzi inh 70, Efflux pump inh inactive and SUMO Mot1 rescue inactive.
Screening N=c1c2c(-c3ccccc3)c(-c3ccccc3)n(Cc3ccco3)c2ncn1Cc1ccco1 returned WT yeast gro inh inactive, CSC inhib inactive, T cruzi inh 57, Beta cell apopt inactive, Efflux pump inh inactive and SUMO Mot1 rescue inactive.
`CCCCN(CC)CCNC(=O)CCC(=O)Nc1ccc2nc(N3CCN(C)CC3)cc(C)c2c1` gave WT yeast gro inh inactive, CSC inhib inactive, T cruzi inh inactive, Beta cell apopt inactive, Efflux pump inh inactive and SUMO Mot1 rescue inactive.
Screening CCc1ccc(C2C(C#N)=C(N)N(N(C)C)C3=C2C(=O)CCC3)cc1 (stereo unspecified) returned CSC inhib inactive, T cruzi inh inactive, Beta cell apopt inactive, Efflux pump inh inactive and SUMO Mot1 rescue inactive.
`C=CCNC(=S)N/N=C/c1ccc(-c2ccc(Cl)cc2Cl)o1` gave CSC inhib inactive, T cruzi inh 59.9, Beta cell apopt inactive, Efflux pump inh inactive and SUMO Mot1 rescue inactive.
For N=c1sccn1CC(=O)Nc1ccc([N+](=O)[O-])cc1Cl the results were CSC inhib inactive, T cruzi inh inactive, Beta cell apopt inactive, Efflux pump inh inactive and SUMO Mot1 rescue inactive.
Screening O=C(CCC1CCCN(Cc2cccc(Cl)c2)C1)NCc1ccccc1F (stereo unspecified) returned CSC inhib inactive, T cruzi inh 61, Beta cell apopt inactive, Efflux pump inh inactive and SUMO Mot1 rescue inactive.
CCCn1c(N)c(C(=O)CSc2n[nH]c(-c3ccc(C)cc3)n2)c(=O)[nH]c1=O was read as CSC inhib inactive, T cruzi inh inactive, Beta cell apopt inactive, Efflux pump inh inactive and SUMO Mot1 rescue inactive.
Screening CC(=O)Nc1ccc(NC(=O)c2cc([N+](=O)[O-])cc([N+](=O)[O-])c2)cc1 returned CSC inhib inactive, T cruzi inh 55, Beta cell apopt inactive, Efflux pump inh inactive and SUMO Mot1 rescue inactive.
For COc1ccc(/C=N\NC(=O)c2ccccc2Cl)cc1COc1c(F)c(F)c(F)c(F)c1F the results were CSC inhib inactive, T cruzi inh inactive, Beta cell apopt inactive, Efflux pump inh inactive and SUMO Mot1 rescue inactive.
Screening CCC1CCC/C1=N\NC(=O)c1ccoc1C (stereo unspecified) returned CSC inhib inactive, Beta cell apopt inactive, Efflux pump inh inactive and SUMO Mot1 rescue inactive.
CCc1ccc(OC)c(-c2csc(N)n2)c1 was read as WT yeast gro inh 58, CSC inhib inactive, T cruzi inh inactive, Beta cell apopt inactive, Efflux pump inh inactive and SUMO Mot1 rescue inactive.
Screening COc1ccc2c(c1)[C@H]1[C@H](CO2)[C@H](c2ccccc2)[C@]2(C)C(=O)N[C@H](C)C(=O)N12 returned CSC inhib inactive, Beta cell apopt inactive, Efflux pump inh inactive and SUMO Mot1 rescue inactive.
COCC(=O)N/N=C/c1c(C)[nH]n(-c2ccccc2)c1=O was read as WT yeast gro inh inactive, CSC inhib inactive, T cruzi inh inactive, Efflux pump inh inactive and SUMO Mot1 rescue inactive.
`Oc1c(Br)cc(Br)cc1CNc1ccccn1` gave CSC inhib inactive, T cruzi inh inactive, Beta cell apopt inactive, Efflux pump inh inactive and SUMO Mot1 rescue 288.
For COc1ccc(-c2sc3cc4c(cc3c2-c2ccc3c(c2)OCCO3)OCO4)cc1 the results were CSC inhib inactive, Beta cell apopt inactive, Efflux pump inh inactive and SUMO Mot1 rescue inactive.
Screening Cc1ccc(S(=O)(=O)/N=C2\C(=O)c3ccccc3C([O-])=C2n2cc[n+](CCC(C)C)c2)cc1 returned WT yeast gro inh inactive, CSC inhib inactive, T cruzi inh inactive, Beta cell apopt 90, Efflux pump inh inactive and SUMO Mot1 rescue inactive.
`CN(C)c1ccc(/C=C2\CCC/C(=C\c3ccccc3)C2=O)cc1` gave WT yeast gro inh inactive, CSC inhib 86, T cruzi inh inactive, Beta cell apopt inactive, Efflux pump inh inactive and SUMO Mot1 rescue inactive.
`NC(=S)N/N=C/c1ccc(-c2cc(Cl)c(Cl)cc2Cl)o1` gave WT yeast gro inh inactive, CSC inhib inactive, T cruzi inh 63.9, Beta cell apopt inactive, Efflux pump inh inactive and SUMO Mot1 rescue inactive.
`S=c1[nH]nc(COc2ccccc2)n1/N=C/c1cccnc1` gave WT yeast gro inh inactive, CSC inhib inactive, T cruzi inh inactive, Beta cell apopt inactive, Efflux pump inh inactive and SUMO Mot1 rescue inactive.
`CCC(CO)[n+]1c(C)cc(/C=C2\Sc3ccccc3N2Cc2ccccc2)cc1C` (stereo unspecified) gave WT yeast gro inh 59, CSC inhib inactive, Beta cell apopt 105, Efflux pump inh inactive and SUMO Mot1 rescue inactive.
`Cc1nnc(-c2ccc(Oc3ccc(Br)cc3)c([N+](=O)[O-])c2)o1` gave WT yeast gro inh inactive, CSC inhib 139.1, T cruzi inh inactive, Beta cell apopt inactive, Efflux pump inh inactive and SUMO Mot1 rescue inactive.
`Cc1cc(C)c(OCC(=O)Nc2nnc(-c3ccco3)o2)c(C)c1` gave WT yeast gro inh 59, CSC inhib inactive, T cruzi inh inactive, Beta cell apopt inactive, Efflux pump inh inactive and SUMO Mot1 rescue inactive.
`Cc1ccc(NC(=S)N2CCN(Cc3ccccc3)CC2)cc1` gave WT yeast gro inh inactive, CSC inhib inactive, T cruzi inh inactive, Beta cell apopt inactive, Efflux pump inh inactive and SUMO Mot1 rescue inactive.
For CCOC(=O)N1CCN(C(=O)c2ccc(Cl)c(NC(=O)c3cccs3)c2)CC1 the results were Beta cell apopt inactive, Efflux pump inh inactive and SUMO Mot1 rescue inactive.
Cc1c(Cl)cccc1NC(=O)CN1CCN(CCN=CC2=C(O)CC(c3ccccc3)CC2=O)CC1 (stereo unspecified) was read as WT yeast gro inh inactive, T cruzi inh inactive, Beta cell apopt inactive, Efflux pump inh inactive and SUMO Mot1 rescue inactive.
`Cc1cc(Br)cc(C)c1OCCCCN(C)C` gave WT yeast gro inh inactive, CSC inhib inactive, T cruzi inh 63, Beta cell apopt inactive, Efflux pump inh inactive and SUMO Mot1 rescue inactive.
For COc1ccccc1NCc1ccc([N+](=O)[O-])s1 the results were WT yeast gro inh inactive, CSC inhib inactive, T cruzi inh inactive, Beta cell apopt inactive, Efflux pump inh inactive and SUMO Mot1 rescue inactive.
`O=C(NC1CC2CCCC(C1)N2C(=S)NCCc1ccccc1)C1CC1` (stereo unspecified) gave WT yeast gro inh inactive, CSC inhib inactive, T cruzi inh inactive, Beta cell apopt inactive, Efflux pump inh inactive and SUMO Mot1 rescue inactive.
